# Source: PMC6506440 (Scientific Reports, 2013)
# Where a SMILES comes first, the peptide text is derived from it.
# What was measured:
# [1] = Circular dichroism, percentage helicity; format: physicochemical; conditions: Percentage helicity derived using circular dichroism, peptide free in solution
# How it was run: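 Peptides were N-terminally acetylated and C-terminally amidated, and HPLC-purified to >90% purity. Stapled variants carried an (i, i + 3) hydrocarbon linkage. Percentage helicity was derived from circular dichroism spectra.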
# [2] = target: T1, Full-length human eIF4E (human, UniProt P06730 1-217); assay: SPR
# T1 sequence (P06730 whole entry): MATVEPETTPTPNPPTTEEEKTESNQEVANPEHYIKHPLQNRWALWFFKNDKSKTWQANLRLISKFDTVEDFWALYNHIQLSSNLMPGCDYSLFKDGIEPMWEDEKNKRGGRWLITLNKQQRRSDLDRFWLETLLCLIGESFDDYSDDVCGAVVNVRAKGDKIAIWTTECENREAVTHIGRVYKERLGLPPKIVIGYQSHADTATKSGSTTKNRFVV
# [3] = target: T1, Full-length human eIF4E; assay: fluorescence polarisation
# [4] = target: T1, Full-length human eIF4E; assay: fluorescence polarisation; remark: listed apart in the source
molecule,measurement,setting,value
CC(=O)N[C@@H](CCCCN)C(=O)N[C@@H](CCCCN)C(=O)N[C@@H](CCCNC(=N)N)C(=O)N[C@@H](Cc1ccc(O)cc1)C(=O)N[C@@H](CO)C(=O)N[C@@H](CCCNC(=N)N)C(=O)N[C@@H](CCC(=O)O)C(=O)N[C@@H](Cc1ccccc1)C(=O)N[C@@H](CC(C)C)C(=O)N[C@@H](CC(C)C)C(=O)NCC(=O)N[C@@H](Cc1ccccc1)C(N)=O [eIF4G^D5S] (Ac-KKRYSREFLLGF-NH2),Helicity,[1],0%
Ac-KKRYSREFLLGF-NH2 [eIF4G^D5S peptide],Kd,[2],99.9 ± 6.2 nM
same,Kd,[3],195 ± 12.1 nM
Ac-KKRYSRDFLLALQK(FAM)-NH2 [FAM labeled tracer peptide (KKRYSRDFLLALQK-(FAM))],binding result,[4],binds
